Assay results taken from paper PMC8009840 (Bioorganic chemistry, 2021).

Columns and labels:
[1] = target: KOR; conditions: cited from earlier work
[2] = target: MOR; conditions: read-out: MOR Ki; cited from earlier work
[3] = target: KOR (Mus musculus, UniProt P33534); assay: Competitive radioligand binding assay, KOR; parameters: species or system mice; conditions: for Selectivity δ/κ: Ki ratio DOR/KOR; for Selectivity μ/κ: Ki ratio MOR/KOR
How it was run: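 Competition binding on membranes (30 μg protein) from CHO cells expressing mouse KOR or MOR, or human DOR. [3H]diprenorphine labels KOR and DOR, and [3H]naloxone labels MOR. Varied test compound in TME buffer (50 mM Tris, 3 mM MgCl2, 0.2 mM EGTA, pH 7.4), 1.5 h, 30 °C, then filtration. Nonspecific binding: 5 μM U50,488 (KOR), DAMGO (MOR), SNC80 (DOR). IC50 by nonlinear regression, converted to Ki by Cheng-Prusoff; selectivity as Ki ratios.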

[4] = target: human KOR (Homo sapiens, UniProt P41145); assay: [35S]-GTPγS functional assay, KOR-expressed CHO cell membranes; format: biochemical; conditions: for EC50: read-out: KOR [35S]-GTPγS binding EC50, mean ± SEM, at least three experiments; for KOR [35S]-GTPγS binding % Emax of U50,488H: relative to full agonist U50,488H (5 μM)
How it was run: (§1)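 CHO membranes (10 μg protein) incubated 1 h at 30 °C with varied test compound, GDP (15 μM) and 80 pM [35S]GTPγS; nonspecific binding with 10 μM unlabelled GTPγS. Full agonist at 5 μM for the maximal response: U50,488H (KOR), DAMGO (MOR), DPDPE (DOR). Emax is net-stimulated binding as % of that full-agonist stimulation. Mean ± SEM of at least three experiments.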

[5] = target: rat MOR (Rattus norvegicus, UniProt P33535); assay: [35S]-GTPγS functional assay, MOR-expressed CHO cell membranes; format: biochemical; conditions: for EC50: read-out: MOR [35S]-GTPγS binding EC50, mean ± SEM, at least three experiments; for MOR [35S]-GTPγS binding % Emax of DAMGO: relative to full agonist DAMGO (5 μM)
How it was run: as §1

[6] = target: mouse DOR (Mus musculus, UniProt P32300); assay: [35S]-GTPγS functional assay, DOR-expressed CHO cell membranes; format: biochemical; conditions: for EC50: read-out: DOR [35S]-GTPγS binding EC50, mean ± SEM, at least three experiments; for DOR [35S]-GTPγS binding % Emax of DPDPE: relative to full agonist DPDPE (5 μM)
How it was run: as §1

| Compound | μ/κ Ki ratio [1] | Ki ([1]; read-out: KOR Ki) | Ki [2] | Selectivity δ/κ [3] | Selectivity μ/κ [3] | EC50 [4] | KOR [35S]-GTPγS binding % Emax of U50,488H [4] | EC50 [5] | MOR [35S]-GTPγS binding % Emax of DAMGO [5] | EC50 [6] | DOR [35S]-GTPγS binding % Emax of DPDPE [6] |
| --- | --- | --- | --- | --- | --- | --- | --- | --- | --- | --- | --- |
| CN(C(=O)/C=C/c1ccoc1)[C@@H]1CC[C@@]2(O)[C@H]3Cc4cccc5c4[C@@]2(CCN3CC2CC2)[C@H]1O5 [CT-18] | 355 | 1.5 nM | 533 nM | – | – | – | – | – | – | – | – |
| Cl.O=C(N[C@@H]1CC[C@@]2(O)[C@H]3Cc4cccc5c4[C@@]2(CCN3CC2CC2)[C@H]1O5)c1ccnc(Cl)c1 [Compound 6a, 17-Cyclopropylmethyl-4,5α-epoxy-14β-hydroxy-6β-{[4′-(2′-chloropyridyl)]carboxamido}morphinan hydrochloride] | – | – | – | 203 | 1.8 | – | – | – | – | – | – |
| O=C(N[C@@H]1CC[C@@]2(O)[C@H]3Cc4cccc5c4[C@@]2(CCN3CC2CC2)[C@H]1O5)c1ccnc(Br)c1 [Compound 6b, 17-Cyclopropylmethyl-4,5α-epoxy-14β-hydroxy-6β-{[4′-(2′-bromopyridyl)]carboxamido}morphinan] | – | – | – | 280 | 3.3 | 81.9 ± 9.09 nM | 99.27 ± 2.79% | 291 ± 42 nM | 33.62 ± 3.92% | 2680 ± 689 nM | 145.10 ± 12.31% |
| N#Cc1cc(C(=O)N[C@@H]2CC[C@@]3(O)[C@H]4Cc5cccc6c5[C@@]3(CCN4CC3CC3)[C@H]2O6)ccn1 [Compound 6c, 17-Cyclopropylmethyl-4,5α-epoxy-14β-hydroxy-6β-{[4′-(2′-cyanopyridyl)]carboxamido}morphinan] | – | – | – | 551 | 9.5 | 92 ± 8.47 nM | 100.20 ± 2.37% | 338 ± 31.1 nM | 26.48 ± 3.73% | 1850 ± 152 nM | 113.90 ± 3.10% |
| Cc1cc(C(=O)N[C@@H]2CC[C@@]3(O)[C@H]4Cc5cccc6c5[C@@]3(CCN4CC3CC3)[C@H]2O6)ccn1 [Compound 6d, 17-Cyclopropylmethyl-4,5α-epoxy-14β-hydroxy-6β-{[4′-(2′-methylpyridyl)]carboxamido}morphinan] | – | – | – | 38.0 | 0.41 | – | – | – | – | – | – |
| COc1cc(C(=O)N[C@@H]2CC[C@@]3(O)[C@H]4Cc5cccc6c5[C@@]3(CCN4CC3CC3)[C@H]2O6)ccn1 [Compound 6e, 17-Cyclopropylmethyl-4,5α-epoxy-14β-hydroxy-6β-{[4′-(2′-methoxypyridyl)]carboxamido}morphinan] | – | – | – | 67.9 | 0.53 | – | – | – | – | – | – |
